From article PMC9884087 (Journal of Medicinal Chemistry, 2023)

What was measured:
[1] = molecular target: TcCYP51 (Trypanosoma cruzi, UniProt Q7Z1V1); assay: Fluorescence-based Trypanosoma cruzi CYP51 inhibition assay; type: biochemical; settings: concentrations up to and including 100 μM
[2] = Mouse pharmacokinetic study; type: in vivo; settings: for clearance: female, Balb/c, mouse, plasma, iv
Method in brief: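 Female Balb/c mice received test compound i.v. plus p.o., either 1 and 50 mg/kg or 2 and 12.5 mg/kg (n = 3 mice per route). Some arms were pretreated with 1-aminobenzotriazole (50 mg/kg p.o., 2 h before dosing) as a cytochrome P450 inhibitor; others had none. Blood concentration–time profiles were obtained.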

[3] = tested on: panel of 35 known-liability targets including GPCRs and ion channels; assay: Known-liability off-target panel; settings: 300 kinases at 1 μM and 35 known-liability targets at 10 μM
[4] = Mouse preliminary tolerability study; type: in vivo
Method in brief: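 Dosing was oral, twice daily, for 5 days. Recorded: mortality, clinical observations (e.g. temperature to touch, posture, gait, activity), body weight and weight gain, food consumption, and gross pathology.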

[5] = tested on: T. cruzi strain (CL Brener); assay: In vivo efficacy, bioluminescent acute T. cruzi infection in BALB/c mice; parameters: species or system Trypanosoma cruzi; settings: 50 mg/kg BID p.o. 5 days
Method in brief: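 Female BALB/c mice, 7–8 weeks old, housed specific-pathogen-free, infected i.p. with 1 × 10³ CL Brener trypomastigotes from SCID mouse blood. The parasites constitutively express the red-shifted luciferase PpyRE9h. From day 14 post-infection (acute peak), mice (n = 3) received test compound orally at 50 mg/kg twice daily for 5 days. Parasite burden was tracked by in vivo bioluminescence imaging against untreated controls through day 18, with animals observed for adverse effects.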

[6] = Mouse cassette dosing PK; type: in vivo; settings: male, ICR, plasma, iv, 0.1 mg/kg
[7] = single p.o. dose 50 mg/kg, no ABT, 50 mg/kg

TcCYP51, sequence (Q7Z1V1 whole entry): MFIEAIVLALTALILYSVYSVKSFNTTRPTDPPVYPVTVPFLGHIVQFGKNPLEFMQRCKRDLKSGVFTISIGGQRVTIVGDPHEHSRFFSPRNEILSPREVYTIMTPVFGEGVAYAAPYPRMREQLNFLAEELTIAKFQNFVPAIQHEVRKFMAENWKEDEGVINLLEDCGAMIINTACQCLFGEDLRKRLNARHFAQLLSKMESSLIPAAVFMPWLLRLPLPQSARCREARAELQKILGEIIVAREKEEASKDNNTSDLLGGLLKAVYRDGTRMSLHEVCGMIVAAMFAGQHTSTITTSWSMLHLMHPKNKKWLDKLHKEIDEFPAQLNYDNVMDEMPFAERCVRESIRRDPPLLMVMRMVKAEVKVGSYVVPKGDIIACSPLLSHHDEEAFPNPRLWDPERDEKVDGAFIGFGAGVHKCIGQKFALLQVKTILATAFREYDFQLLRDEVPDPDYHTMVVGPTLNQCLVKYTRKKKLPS

For Fc1ccc(C2CCN(c3nc(-c4ccccn4)nc4ccccc34)C2)cc1 (stereo not shown) [Compound 83, 4-[3-(4-Fluorophenyl)pyrrolidin-1-yl]-2-(pyridin-2-yl)quinazoline], the TcCYP51 inhibitory activity [1] was “no inhibitory activity”.
With CC(C)(Nc1nc(-c2ccccn2)nc2ccccc12)c1ccccn1 [Compound 54, 2-(Pyridin-2-yl)-N-(2-(pyridin-2-yl)propan-2-yl)quinazolin-4-amine] the clearance ([2]; 1 mg/kg) was 12.4 mL/min/kg, the “tolerability (single p.o. dose)” value [2, 7] was “No adverse reactions or compound-related side effects were observed” and the off-target activity [3] was “no known off-target activity with the exception of 5HT-1A antagonism”. The “tolerability (5 days BID p.o.)” value ([4]; healthy mice, 10, 50, 100 mg/kg BID p.o., 5 days) was “poor”.
With c1ccc(-c2nc(N3CCC(c4ccccn4)C3)c3ccccc3n2)nc1 (stereo not shown) [Compound 85, 2-(pyridin-2-yl)-4-(3-(pyridin-2-yl)pyrrolidin-1-yl)quinazoline] the clearance ([2]; 2 mg/kg) was 4.9 mL/min/kg, the “tolerability (single p.o. dose)” value ([2]; single dose 12.5 mg/kg p.o. with ABT 50 mg/kg p.o. 2 h prior) was “adverse tolerability events were observed after the single dose” and the “tolerability (single p.o. dose)” value ([2]; single dose 12.5 mg/kg p.o. with ABT 50 mg/kg p.o. 2 h prior, listed as 85 + ABT) was “poor”. For the same molecule, the “tolerability (single p.o. dose)” value [2, 7] was “no adverse issues were noted”, the “adverse effects during treatment of infected mice” value [5] was “no adverse effects were observed” and the clearance [6] was 38.5 mL/min/kg. The “no-observed-adverse-effect-level (NOAEL)” value ([4]; BID p.o. 5 days, female mice) was 100 mg/kg/dose (BID) and the multiday tolerability observations ([4]; female Balb/c mice, 10, 50, 100 mg/kg/dose BID p.o. up to 5 days, 1 animal/group) was “well tolerated”.
